From ChEMBL document CHEMBL4229344 (Eur J Med Chem, 2018) come the findings set out here.

The half-life is the time in which the quantity being followed falls by half. Low readings indicate fast loss, high ones slow loss.

SMILES strings stand for the structures.

Data set [1] has as its target Mitogen-activated protein kinase 12 (Homo sapiens) (UniProt P53778). The data set is described as follows: Binding affinity to wild-type human full length p38-gamma (M1 to L367 residues) expressed in mammalian expression system assessed as residual binding level at 1 uM by Kinomescan method relative to control. The method in brief: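 KINOMEscan competition binding against 468 purified kinases/mutants, test compound at 1 µM; residual binding relative to control.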

Data set [2] addresses Serine/threonine-protein kinase MARK1 (Homo sapiens) (UniProt Q9P0L2). The data set is described as follows: Binding affinity to wild-type human partial length MARK1 (Q30 to T341 residues) expressed in bacterial expression system assessed as residual binding level at 1 uM by Kinomescan method relative to control.
Data set [3] has as its target Bone morphogenetic protein receptor type-2 (Homo sapiens) (UniProt Q13873). The data set is described as follows: Binding affinity to wild-type human partial length BMPR2 (R179 to Q526 residues) expressed in mammalian expression system assessed as residual binding level at 1 uM by Kinomescan method relative to control. The essentials:
(§1)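 Single-concentration KINOMEscan (DiscoverX) binding screen at 1 μM against a panel of 468 purified kinases and mutants. The read-out is binding relative to control.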

Data set [4] has as its target Mitogen-activated protein kinase kinase kinase 14 (Homo sapiens) (UniProt Q99558). The data set is described as follows: Binding affinity to wild-type human partial length NIK (L318 to P947 residues) expressed in mammalian expression system assessed as residual binding level at 1 uM by Kinomescan method relative to control. The essentials:
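KINOMEscan competition binding against a panel of 468 purified kinases/mutants, compound tested at 1 μM; readout is relative binding activity versus control.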

Data set [5] concerns the target Tyrosine-protein kinase Mer (Homo sapiens) (UniProt Q12866). The data set is described as follows: Binding affinity to wild-type human partial length MERTK (R557 to L884 residues) expressed in bacterial expression system assessed as residual binding level at 1 uM by Kinomescan method relative to control.
Data set [6] concerns the target Serine/threonine-protein kinase 32C (Homo sapiens) (UniProt Q86UX6). The data set is described as follows: Binding affinity to wild-type human partial length YANK3 (M68 to G486 residues) expressed in bacterial expression system assessed as residual binding level at 1 uM by Kinomescan method relative to control.
Data set [7] is described as follows: Half life in Sprague-Dawley rat at 1 mg/kg, iv. The conditions noted are these: in vivo. The data set is classed as ADME, organism-based.
The target in data set [8] is Ribosomal protein S6 kinase alpha-2 (Homo sapiens) (UniProt Q15349). The data set is described as follows: Binding affinity to wild-type human partial length C-terminal RSK3 kinase domain 2 (V403 to K700 residues) expressed in bacterial expression system assessed as residual binding level at 1 uM by Kinomescan method relative to control.
Data set [9] deals with Tyrosine-protein kinase ABL1 (Homo sapiens), P00519 [H396P]. The data set is described as follows: Binding affinity to human phosphorylated ABL1 H396P mutant (S229 to K512 residues) expressed in mammalian expression system assessed as residual binding level at 1 uM by Kinomescan method relative to control. The essentials: (§2)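 Single-concentration (1 μM) competition-binding screen run by KINOMEscan against a panel of 468 purified kinases and mutants. The read-out is the relative binding activity of the test compound to each kinase.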

In data set [10] the target is Serine/threonine-protein kinase WNK1 (Homo sapiens) (UniProt Q9H4A3). The data set is described as follows: Binding affinity to wild-type human partial length WNK1 (Q194 to A490 residues) expressed in mammalian expression system assessed as residual binding level at 1 uM by Kinomescan method relative to control.
For data set [11], the target named is Serine/threonine-protein kinase Nek1 (Homo sapiens) (UniProt Q96PY6). The data set is described as follows: Binding affinity to wild-type human partial length NEK1 (M1 to K278 residues) expressed in bacterial expression system assessed as residual binding level at 1 uM by Kinomescan method relative to control.
In data set [12] the target is Ephrin type-A receptor 5 (Homo sapiens) (UniProt P54756). The data set is described as follows: Binding affinity to wild-type human partial length EPHA5 (T627 to V930 residues) expressed in bacterial expression system assessed as residual binding level at 1 uM by Kinomescan method relative to control.
Data set [13] deals with Serine/threonine-protein kinase Nek4 (Homo sapiens) (UniProt P51957). The data set is described as follows: Binding affinity to wild-type human full length NEK4 (M1 to F841 residues) expressed in mammalian expression system assessed as residual binding level at 1 uM by Kinomescan method relative to control. The method in brief:
as §1

Data set [14] concerns the target Angiopoietin-1 receptor (Homo sapiens) (UniProt Q02763). The data set is described as follows: Binding affinity to wild-type human partial length TIE2 (N804 to T1112 residues) expressed in bacterial expression system assessed as residual binding level at 1 uM by Kinomescan method relative to control.
Data set [15] deals with Receptor tyrosine-protein kinase erbB-3 (Homo sapiens) (UniProt P21860). The data set is described as follows: Binding affinity to wild-type human partial length ERBB3 (G684 to A987 residues) expressed in mammalian expression system assessed as residual binding level at 1 uM by Kinomescan method relative to control.
Data set [16] deals with Tyrosine-protein kinase ABL1 (Homo sapiens), P00519 [T315I]. The data set is described as follows: Binding affinity to human phosphorylated ABL1 T315I mutant (S229 to K512 residues) expressed in mammalian expression system assessed as residual binding level at 1 uM by Kinomescan method relative to control. The method in brief:
as §2

For data set [17], the target named is Dual specificity mitogen-activated protein kinase kinase 3 (Homo sapiens) (UniProt P46734). The data set is described as follows: Binding affinity to wild-type human full length MEK3 (M1 to S318 residues) expressed in mammalian expression system assessed as residual binding level at 1 uM by Kinomescan method relative to control. The method in brief:
as §1

Data set [18] deals with Serine/threonine-protein kinase 17A (Homo sapiens) (UniProt Q9UEE5). The data set is described as follows: Binding affinity to wild-type human partial length DRAK1 (R32 to E363 residues) expressed in bacterial expression system assessed as residual binding level at 1 uM by Kinomescan method relative to control.
Data set [19] addresses Serine/threonine-protein kinase NIM1 (Homo sapiens) (UniProt Q8IY84). The data set is described as follows: Binding affinity to wild-type human partial length NIM1 (Q44 to N355 residues) expressed in mammalian expression system assessed as residual binding level at 1 uM by Kinomescan method relative to control.
For data set [20], the target named is Interleukin-1 receptor-associated kinase 1 (Homo sapiens) (UniProt P51617). The data set is described as follows: Binding affinity to wild-type human partial length IRAK1 (R194 to S712 residues) expressed in mammalian expression system assessed as residual binding level at 1 uM by Kinomescan method relative to control.
Data set [21] deals with BMP-2-inducible protein kinase (Homo sapiens) (UniProt Q9NSY1). The data set is described as follows: Binding affinity to wild-type human partial length BIKE (S34 to N329 residues) expressed in bacterial expression system assessed as residual binding level at 1 uM by Kinomescan method relative to control. The method in brief:
as §1

For data set [22], the target named is Mitogen-activated protein kinase kinase kinase 20 (Homo sapiens) (UniProt Q9NYL2). The data set is described as follows: Binding affinity to wild-type human partial length ZAK (M1 to L331 residues) expressed in bacterial expression system assessed as residual binding level at 1 uM by Kinomescan method relative to control.
The target of data set [23] is Tyrosine-protein kinase Fer (Homo sapiens) (UniProt P16591). The data set is described as follows: Binding affinity to wild-type human partial length FER (S542 to T822 residues) expressed in bacterial expression system assessed as residual binding level at 1 uM by Kinomescan method relative to control.

Mitogen-activated protein kinase kinase kinase 20 (Homo sapiens), sequence (Q9NYL2 2-800 limits assumed): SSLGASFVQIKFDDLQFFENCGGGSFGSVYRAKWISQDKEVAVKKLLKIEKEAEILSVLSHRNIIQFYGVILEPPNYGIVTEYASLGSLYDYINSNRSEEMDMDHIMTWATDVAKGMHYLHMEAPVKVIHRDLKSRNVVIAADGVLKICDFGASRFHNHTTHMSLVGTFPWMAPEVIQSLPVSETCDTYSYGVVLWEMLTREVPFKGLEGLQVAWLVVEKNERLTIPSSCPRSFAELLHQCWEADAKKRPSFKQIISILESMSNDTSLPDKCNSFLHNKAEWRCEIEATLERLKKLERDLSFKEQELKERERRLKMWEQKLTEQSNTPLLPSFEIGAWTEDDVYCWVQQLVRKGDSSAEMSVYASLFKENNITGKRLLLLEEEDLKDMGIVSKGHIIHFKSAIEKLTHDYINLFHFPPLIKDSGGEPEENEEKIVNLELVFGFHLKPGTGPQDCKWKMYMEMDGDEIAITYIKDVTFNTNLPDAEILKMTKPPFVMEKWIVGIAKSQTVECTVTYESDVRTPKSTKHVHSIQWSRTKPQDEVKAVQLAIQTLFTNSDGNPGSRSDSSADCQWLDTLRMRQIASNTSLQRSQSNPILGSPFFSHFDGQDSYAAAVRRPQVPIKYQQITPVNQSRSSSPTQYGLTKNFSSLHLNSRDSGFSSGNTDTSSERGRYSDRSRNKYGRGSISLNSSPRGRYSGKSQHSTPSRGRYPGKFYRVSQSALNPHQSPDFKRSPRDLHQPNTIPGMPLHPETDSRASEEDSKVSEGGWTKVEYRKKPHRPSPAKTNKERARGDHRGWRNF
Serine/threonine-protein kinase 32C (Homo sapiens), sequence (Q86UX6 whole entry, the tested form may be a part): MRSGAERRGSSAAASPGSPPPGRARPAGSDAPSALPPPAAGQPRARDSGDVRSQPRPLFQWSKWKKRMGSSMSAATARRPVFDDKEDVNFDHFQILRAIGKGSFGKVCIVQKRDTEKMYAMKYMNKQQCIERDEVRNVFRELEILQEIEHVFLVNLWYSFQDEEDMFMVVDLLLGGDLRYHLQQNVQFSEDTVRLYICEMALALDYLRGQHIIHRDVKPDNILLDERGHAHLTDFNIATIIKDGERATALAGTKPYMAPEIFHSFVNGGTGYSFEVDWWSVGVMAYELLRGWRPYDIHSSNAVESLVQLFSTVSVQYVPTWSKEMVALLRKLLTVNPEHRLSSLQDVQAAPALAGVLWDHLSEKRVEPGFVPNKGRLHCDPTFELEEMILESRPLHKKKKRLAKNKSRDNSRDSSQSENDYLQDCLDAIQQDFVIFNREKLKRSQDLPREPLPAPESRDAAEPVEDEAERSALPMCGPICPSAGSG
Mitogen-activated protein kinase kinase kinase 14 (Homo sapiens), sequence (Q99558 whole entry, looked up, the tested form may be a part): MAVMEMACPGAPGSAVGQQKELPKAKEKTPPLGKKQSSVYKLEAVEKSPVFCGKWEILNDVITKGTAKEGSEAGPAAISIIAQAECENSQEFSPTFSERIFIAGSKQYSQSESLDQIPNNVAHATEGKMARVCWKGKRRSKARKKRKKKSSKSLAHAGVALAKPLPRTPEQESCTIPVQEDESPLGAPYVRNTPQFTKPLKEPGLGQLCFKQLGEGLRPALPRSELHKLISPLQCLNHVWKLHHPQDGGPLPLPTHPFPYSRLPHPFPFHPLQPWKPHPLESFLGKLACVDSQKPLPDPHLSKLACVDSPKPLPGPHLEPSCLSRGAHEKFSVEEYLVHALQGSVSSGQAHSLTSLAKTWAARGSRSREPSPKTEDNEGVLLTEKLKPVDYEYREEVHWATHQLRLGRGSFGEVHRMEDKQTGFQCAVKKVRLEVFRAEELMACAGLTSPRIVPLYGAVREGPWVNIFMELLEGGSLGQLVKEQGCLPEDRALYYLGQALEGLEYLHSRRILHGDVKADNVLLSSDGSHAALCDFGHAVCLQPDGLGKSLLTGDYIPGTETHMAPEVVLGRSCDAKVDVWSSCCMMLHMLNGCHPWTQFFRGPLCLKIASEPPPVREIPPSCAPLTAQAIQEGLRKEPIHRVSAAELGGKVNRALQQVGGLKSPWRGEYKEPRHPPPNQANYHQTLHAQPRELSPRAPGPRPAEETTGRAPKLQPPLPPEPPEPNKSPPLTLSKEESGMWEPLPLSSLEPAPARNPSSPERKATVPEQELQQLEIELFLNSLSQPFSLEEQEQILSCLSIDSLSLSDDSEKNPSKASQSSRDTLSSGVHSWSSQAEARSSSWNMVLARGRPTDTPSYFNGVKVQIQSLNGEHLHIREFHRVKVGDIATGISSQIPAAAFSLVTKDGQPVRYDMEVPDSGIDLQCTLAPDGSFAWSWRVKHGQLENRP
Tyrosine-protein kinase Mer (Homo sapiens), sequence (Q12866 whole entry, the tested form may be a part): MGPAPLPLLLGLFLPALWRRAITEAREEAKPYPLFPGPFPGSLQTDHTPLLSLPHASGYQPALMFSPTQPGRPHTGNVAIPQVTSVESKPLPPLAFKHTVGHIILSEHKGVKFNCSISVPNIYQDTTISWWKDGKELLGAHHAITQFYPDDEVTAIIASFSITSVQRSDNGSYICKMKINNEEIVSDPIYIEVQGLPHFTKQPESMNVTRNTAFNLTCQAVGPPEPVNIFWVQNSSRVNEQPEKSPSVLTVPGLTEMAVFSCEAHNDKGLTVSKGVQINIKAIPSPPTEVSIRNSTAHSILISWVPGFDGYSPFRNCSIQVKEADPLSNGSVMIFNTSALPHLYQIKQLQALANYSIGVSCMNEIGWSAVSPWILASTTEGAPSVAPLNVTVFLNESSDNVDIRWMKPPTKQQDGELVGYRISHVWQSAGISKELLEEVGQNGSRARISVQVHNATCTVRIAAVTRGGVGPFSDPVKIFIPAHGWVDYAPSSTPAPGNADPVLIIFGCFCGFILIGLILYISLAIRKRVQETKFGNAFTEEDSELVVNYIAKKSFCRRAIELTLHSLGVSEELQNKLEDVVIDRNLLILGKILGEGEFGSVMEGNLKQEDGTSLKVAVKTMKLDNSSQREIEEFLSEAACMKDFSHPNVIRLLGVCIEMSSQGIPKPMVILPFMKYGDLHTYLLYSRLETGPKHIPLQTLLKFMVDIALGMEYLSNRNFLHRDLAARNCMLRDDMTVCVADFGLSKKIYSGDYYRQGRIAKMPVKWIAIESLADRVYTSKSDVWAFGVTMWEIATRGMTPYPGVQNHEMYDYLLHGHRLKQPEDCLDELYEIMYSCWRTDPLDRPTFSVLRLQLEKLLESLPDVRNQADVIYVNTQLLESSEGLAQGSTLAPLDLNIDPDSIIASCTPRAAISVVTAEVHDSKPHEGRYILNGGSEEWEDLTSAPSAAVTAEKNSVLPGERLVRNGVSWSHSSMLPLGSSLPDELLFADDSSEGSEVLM
Receptor tyrosine-protein kinase erbB-3 (Homo sapiens), sequence (P21860 whole entry, the tested form may be a part): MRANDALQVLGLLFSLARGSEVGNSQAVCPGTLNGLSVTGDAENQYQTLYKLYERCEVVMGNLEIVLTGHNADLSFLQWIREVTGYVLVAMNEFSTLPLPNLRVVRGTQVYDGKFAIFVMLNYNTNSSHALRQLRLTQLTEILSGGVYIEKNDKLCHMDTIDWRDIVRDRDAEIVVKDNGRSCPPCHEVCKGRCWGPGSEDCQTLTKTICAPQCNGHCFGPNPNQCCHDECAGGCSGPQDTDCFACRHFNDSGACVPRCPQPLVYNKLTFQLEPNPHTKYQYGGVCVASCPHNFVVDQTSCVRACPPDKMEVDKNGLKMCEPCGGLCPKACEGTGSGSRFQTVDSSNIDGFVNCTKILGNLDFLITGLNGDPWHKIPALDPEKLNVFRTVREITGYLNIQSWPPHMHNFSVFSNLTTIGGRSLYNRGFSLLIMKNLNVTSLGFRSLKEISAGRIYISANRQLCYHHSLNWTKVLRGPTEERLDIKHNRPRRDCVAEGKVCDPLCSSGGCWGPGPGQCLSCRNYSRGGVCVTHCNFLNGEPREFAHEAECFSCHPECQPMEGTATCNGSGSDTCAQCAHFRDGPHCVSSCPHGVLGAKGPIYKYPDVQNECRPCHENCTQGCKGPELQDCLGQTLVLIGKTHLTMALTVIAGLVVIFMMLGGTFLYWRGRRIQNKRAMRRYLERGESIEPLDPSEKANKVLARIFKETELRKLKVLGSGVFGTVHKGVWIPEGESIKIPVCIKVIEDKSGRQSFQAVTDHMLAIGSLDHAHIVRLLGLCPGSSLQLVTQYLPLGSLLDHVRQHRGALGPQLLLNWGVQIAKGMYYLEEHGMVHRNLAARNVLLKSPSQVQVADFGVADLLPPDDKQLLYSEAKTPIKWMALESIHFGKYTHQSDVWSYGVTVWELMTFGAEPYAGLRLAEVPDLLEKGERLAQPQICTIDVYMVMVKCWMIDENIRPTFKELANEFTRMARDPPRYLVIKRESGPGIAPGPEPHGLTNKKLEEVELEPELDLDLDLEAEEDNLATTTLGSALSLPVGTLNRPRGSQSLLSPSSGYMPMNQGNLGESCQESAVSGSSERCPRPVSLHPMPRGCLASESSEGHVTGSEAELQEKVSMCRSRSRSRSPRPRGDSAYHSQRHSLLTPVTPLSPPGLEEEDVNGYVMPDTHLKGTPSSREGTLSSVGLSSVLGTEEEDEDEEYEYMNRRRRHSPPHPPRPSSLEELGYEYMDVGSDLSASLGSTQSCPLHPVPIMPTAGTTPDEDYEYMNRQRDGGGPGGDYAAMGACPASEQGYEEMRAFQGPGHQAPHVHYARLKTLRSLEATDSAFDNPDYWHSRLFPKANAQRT
Serine/threonine-protein kinase 17A (Homo sapiens), sequence (Q9UEE5 whole entry, the tested form may be a part): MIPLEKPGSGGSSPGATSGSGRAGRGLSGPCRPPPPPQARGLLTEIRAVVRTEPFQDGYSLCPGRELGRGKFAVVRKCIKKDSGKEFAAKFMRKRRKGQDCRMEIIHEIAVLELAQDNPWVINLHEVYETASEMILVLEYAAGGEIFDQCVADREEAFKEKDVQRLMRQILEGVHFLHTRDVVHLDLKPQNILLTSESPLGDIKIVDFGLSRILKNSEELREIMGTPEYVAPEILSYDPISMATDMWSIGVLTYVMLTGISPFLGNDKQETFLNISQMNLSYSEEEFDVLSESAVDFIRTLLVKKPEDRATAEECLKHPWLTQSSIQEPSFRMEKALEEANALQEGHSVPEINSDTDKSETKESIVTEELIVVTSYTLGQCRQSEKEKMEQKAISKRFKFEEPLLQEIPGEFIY

As for `Cc1ccc(NC(=O)c2ccc(CN(CCN(C)C)C(=O)c3cccnc3)cc2)cc1Nc1nccc(-c2cccnc2)n1`, the Activity amounted to 69% in data set [1]; 97% in data set [2]; 100% in data set [3]; 82% in [4]; 100% in data set [5]; 96% in data set [6]. Further, the Activity in data set [8] turned out to be 88%; in data set [9] it was 97%; in [10], 85%; in [11], 100%; in data set [12] it was 86%; in data set [13], 100%. Besides, the Activity worked out at 93% in data set [14]; 95% in data set [15]; 100% in data set [16]; 98% in data set [17]; 77% in data set [18]; 100% in data set [19]. For the same molecule, the Activity is 98% in data set [20], 99% in data set [21], 100% in data set [22] and 100% in data set [23]. In data set [7], this molecule showed a half-life of 2.05 h.
